How the values were obtained:
PRMT6 [1] = molecular target: T1, PRMT6 (Homo sapiens, UniProt Q96LA8); test: Methyltransferase selectivity panel: PRMT6; format: biochemical; conditions: at 1 and 10 μM
Summary of the method: (§1)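 Panel of 33 methyltransferases (8 PRMTs, 21 PKMTs, 3 DNMTs, 1 RNA methyltransferase) run by an earlier published protocol. Test compound at 1 μM and 10 μM; n = 3.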

PNT2 = test: Cell viability assay; format: cell-based; conditions: PNT2, up to 10 μM, 3 days treatment
Summary of the method: (§2)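 Cells seeded at 1 × 10^4 per well and left 24 h, then exposed for 3 days to serially diluted test compound starting at 10 μM. CCK-8 (WST-8) reagent added, followed by 4 h at 37 °C; absorbance read at 450 nm. Results given as average ± SD of three replicate experiments.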

PRMT6 [2] = molecular target: T1, PRMT6; test: PRMT6 radiometric biochemical assay, 2 h preincubation
[3] = molecular target: Flag-tagged PRMT6 in HEK293T cells (Homo sapiens, UniProt Q96LA8); test: Cellular PRMT6 assay; format: cell-based; conditions: 20 h, up to 10 μM
MCF-7 = test: Cell viability assay; format: cell-based; conditions: MCF-7, up to 10 μM, 3 days treatment
Summary of the method: as §2

HEK293T = test: Cell viability assay; format: cell-based; conditions: up to 10 μM, 3 days treatment
Summary of the method: as §2

[4] = test system: other 32 methyltransferases (PRMTs, PKMTs, DNMTs, RNA methyltransferase); test: Methyltransferase selectivity panel: other 32 methyltransferases; format: biochemical; conditions: at 1 and 10 μM
Summary of the method: as §1

HEK293T cells = test: Toxicity to HEK293T cells seen in the cellular PRMT6 assay; format: cell-based; conditions: 20 h
PRMT6 [5] = molecular target: T1, PRMT6; test: Mass spectrometry analysis for assessing covalent binding; conditions: PRMT6 incubated with compound for 2 h
Summary of the method: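 Purified PRMT6 incubated with a 20-fold molar excess of test compound at room temperature, then acidified with 0.1% trifluoroacetic acid (aq.). Sample separated by HPLC on a 5–95% acetonitrile/water gradient and analysed by electrospray-ionisation time-of-flight mass spectrometry for mass shifts indicating covalent adducts.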

T1 sequence (Q96LA8 whole entry): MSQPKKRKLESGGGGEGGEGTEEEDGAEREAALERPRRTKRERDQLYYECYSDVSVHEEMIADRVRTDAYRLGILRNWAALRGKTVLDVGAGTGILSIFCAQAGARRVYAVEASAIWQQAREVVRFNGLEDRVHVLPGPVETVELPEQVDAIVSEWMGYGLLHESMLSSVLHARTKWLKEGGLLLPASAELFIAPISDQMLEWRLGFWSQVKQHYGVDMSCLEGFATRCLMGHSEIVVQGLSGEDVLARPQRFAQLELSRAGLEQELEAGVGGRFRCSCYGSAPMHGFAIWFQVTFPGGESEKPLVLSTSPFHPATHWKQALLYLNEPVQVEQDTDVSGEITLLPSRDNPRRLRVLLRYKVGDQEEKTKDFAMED
Flag-tagged PRMT6 in HEK293T cells, sequence (Q96LA8 whole entry): as above

Structure (SMILES)	inhibition of PRMT6 in methyltransferase panel (PRMT6 [1])	toxicity (cell viability) (PNT2)	activity against PRMT6 (in words) (PRMT6 [2])	reduction of cellular levels of H3R2me2a [3]	reduction of cellular levels of H4R3me2a [3]	toxicity (cell viability) (MCF-7)	toxicity (cell viability) (HEK293T)	inhibition of other 32 methyltransferases [4]	toxicity to HEK293T cells (HEK293T cells; at 30 μM)	decrease in the IC50 value after compound preincubation with PRMT6 (PRMT6 [2]; 2 h preincubation versus no incubation)	pattern of inhibition with respect to SAM cofactor and peptide substrate (PRMT6 [2]; 2 h preincubation, IC50 at various SAM or peptide concentrations)	covalent modification of PRMT6 (PRMT6 [5])	toxicity to HEK293T cells (HEK293T cells; up to 10 μM)
Cc1cc(C)cc([C@H]2c3cc(C)ccc3NC(=O)CN2C(=O)c2ccc(Br)s2)c1 [(S)-2, 4-(5-bromothiophene-2-carbonyl)-5-(3,5-dimethylphenyl)-7-methyl-1,3,4,5-tetrahydro-2H-benzo[e][1,4]diazepin-2-one]	did not significantly inhibit	Neither (R)-2 nor (S)-2 showed any significant toxicity	inactive	did not significantly reduce	did not significantly reduce	Neither (R)-2 nor (S)-2 showed any significant toxicity	Neither (R)-2 nor (S)-2 showed any significant toxicity	did not significantly inhibit	significant toxicity	–	–	–	–
Cc1cc(C)cc([C@@H]2c3cc(C)ccc3NC(=O)CN2C(=O)c2ccc(Br)s2)c1 [(R)-2, 4-(5-bromothiophene-2-carbonyl)-5-(3,5-dimethylphenyl)-7-methyl-1,3,4,5-tetrahydro-2H-benzo[e][1,4]diazepin-2-one]	potently inhibited	Neither (R)-2 nor (S)-2 showed any significant toxicity	–	–	–	Neither (R)-2 nor (S)-2 showed any significant toxicity	Neither (R)-2 nor (S)-2 showed any significant toxicity	did not significantly inhibit	–	more than 100 fold	noncompetitive	No covalent modification	did not show significant toxicity

Source: paper PMC8035306 (Journal of medicinal chemistry, 2021)
